# Measurements taken from ChEMBL document CHEMBL3414553, “Novel imidazo[2,1-b]-1,3,4-thiadiazoles as promising antifungal agents against clinical isolate of Cryptococcus neoformans” (2015).
# Key:
# Type in all cases: functional
# Candida albicans [1] = test: Antifungal activity against Candida albicans ATCC 90028 after 24 hrs by two-fold broth microdilution method; conditions: ATCC 90028, 24 h
# Method in brief: (§1)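 Strains subcultured one day before testing; colonies suspended in sterile water and adjusted to 0.5 McFarland (1.5 × 10^8 cfu/ml). Two-fold dilutions in MHB (medium pH 7.4 ± 0.1), final 200 to 0.39 µg/ml. Incubated 37 ± 1 °C for 24 h, then resazurin (0.4 mg/ml) added for a further 5 h. MIC read by colour: blue = no growth, pink = growth.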
# Candida albicans [2] = test: Antifungal activity against Candida albicans clinical isolate after 24 hrs by two-fold broth microdilution method; method in brief: as §1
# Cryptococcus neoformans [3] = test: Antifungal activity against […] ATCC 66031 after 24 hrs by two-fold broth microdilution method; conditions: ATCC 66031, 24 h; method in brief: as §1
# Cryptococcus neoformans [4] = test: Antifungal activity against […] clinical isolate after 24 hrs by two-fold broth microdilution method; method in brief: as §1
# Aspergillus niger = test: Antifungal activity against Aspergillus niger ATCC 16404 after 24 hrs by two-fold broth microdilution method; conditions: ATCC 16404, 24 h; method in brief: as §1
# Staphylococcus aureus = test: Antibacterial activity against Staphylococcus aureus ATCC 25923 after 24 hrs by two-fold broth microdilution method; conditions: ATCC 25923, 24 h; method in brief: as §1
# Bacillus subtilis = test: Antibacterial activity against Bacillus subtilis ATCC 6051 after 24 hrs by two-fold broth microdilution method; conditions: ATCC 6051, 24 h; method in brief: as §1
# Escherichia coli = test: Antibacterial activity against Escherichia coli ATCC 35218 after 24 hrs by two-fold broth microdilution method; conditions: ATCC 35218, 24 h; method in brief: as §1
# Pseudomonas aeruginosa = test: Antibacterial activity against Pseudomonas aeruginosa ATCC 27853 after 24 hrs by two-fold broth microdilution method; conditions: ATCC 27853, 24 h; method in brief: as §1
# [5] = Cytotoxicity against human OVCAR3 cells; conditions: OVCAR-3
# MCF7 = test: Cytotoxicity against human MCF7 cells
# [6] = Cytotoxicity against human HL60 cells; conditions: HL-60
# Candida albicans [7] = test: Antimicrobial activity against Candida albicans
# Candida tropicalis = test: Antimicrobial activity against Candida tropicalis
# Cryptococcus neoformans [8] = test: Antimicrobial activity against […]
SMILES,MIC (Candida albicans [1]),MIC (Candida albicans [2]),MIC (Cryptococcus neoformans [3]),MIC (Cryptococcus neoformans [4]),MIC (Aspergillus niger),MIC (Staphylococcus aureus),MIC (Bacillus subtilis),MIC (Escherichia coli),MIC (Pseudomonas aeruginosa),GI50 [5],GI50 (MCF7),GI50 [6],MIC (Candida albicans [7]),MIC (Candida tropicalis),MIC (Cryptococcus neoformans [8])
COc1ccc(-c2nn3c(/C=C/C(=O)c4ccc(C)cc4)c(-c4ccc(Br)cc4)nc3s2)cc1,200 µg/mL,> 200 µg/mL,1.56 µg/mL,3.12 µg/mL,> 200 µg/mL,> 200 µg/mL,> 200 µg/mL,200 µg/mL,> 200 µg/mL,,,,,,
Clc1ccccc1-c1nn2c(/C=N/C3CCCCC3)c(-c3ccc(Br)cc3)nc2s1,12.5 µg/mL,25 µg/mL,100 µg/mL,> 200 µg/mL,100 µg/mL,200 µg/mL,200 µg/mL,200 µg/mL,50 µg/mL,,,,,,
Brc1ccc(-c2nc3sc(-c4ccccc4)nn3c2/C=N/C2CC2)cc1,25 µg/mL,50 µg/mL,100 µg/mL,> 200 µg/mL,100 µg/mL,200 µg/mL,200 µg/mL,200 µg/mL,50 µg/mL,,,,,,
Clc1ccc(-c2nn3c(/C=N/C4CCCCC4)c(-c4ccc(Br)cc4)nc3s2)cc1,50 µg/mL,50 µg/mL,100 µg/mL,> 200 µg/mL,100 µg/mL,200 µg/mL,200 µg/mL,200 µg/mL,50 µg/mL,,,,,,
CC1=NN2C(=NC(C)C2C(=O)NNc2ccc(O)cc2)S1 (stereo not drawn),,,,,,,,,,5.51 µM,4.51 µM,4.5 µM,,,
O=C(/C=C/c1c(-c2ccc(Br)cc2)nc2sc(-c3ccc(Cl)cc3)nn12)c1ccccc1,> 200 µg/mL,> 200 µg/mL,6.25 µg/mL,12.5 µg/mL,> 200 µg/mL,> 200 µg/mL,> 200 µg/mL,> 200 µg/mL,> 200 µg/mL,,,,,,
C[C@@H]1[C@H](O)[C@@H](C)/C=C/C=C/C=C/C=C/C=C/C=C/C=C/[C@H](O[C@@H]2O[C@H](C)[C@@H](O)[C@H](N)[C@@H]2O)C[C@@H]2O[C@](O)(C[C@@H](O)C[C@@H](O)[C@H](O)CC[C@@H](O)C[C@@H](O)CC(=O)O[C@H]1C)C[C@H](O)[C@H]2C(=O)O [AMPHOTERICIN B],0.25 µg/mL,25 µg/mL,1 µg/mL,1 µg/mL,1.95 µg/mL,,,,,,,,,,
COc1ccc(-c2nn3c(/C=N/C4CC4)c(-c4ccc(Br)cc4)nc3s2)cc1,25 µg/mL,50 µg/mL,100 µg/mL,> 200 µg/mL,100 µg/mL,200 µg/mL,200 µg/mL,200 µg/mL,25 µg/mL,,,,,,
Brc1ccc(-c2nc3sc(-c4ccc(I)cc4)nn3c2/C=N/C2CC2)cc1,25 µg/mL,50 µg/mL,100 µg/mL,> 200 µg/mL,100 µg/mL,200 µg/mL,200 µg/mL,200 µg/mL,50 µg/mL,,,,,,
Cc1ccc(C(=O)/C=C/c2c(-c3ccc(Br)cc3)nc3sc(-c4ccccc4Cl)nn23)cc1,50 µg/mL,> 200 µg/mL,50 µg/mL,100 µg/mL,> 200 µg/mL,200 µg/mL,> 200 µg/mL,> 200 µg/mL,> 200 µg/mL,,,,,,
COc1ccc(-c2nn3cc(-c4ccc(Br)cc4)nc3s2)cc1OC,,,,,,,,,,,,,6.25 µg/mL,12.5 µg/mL,6.25 µg/mL
COc1ccc(-c2nn3c(/C=C/C(=O)c4cccs4)c(-c4ccc(Br)cc4)nc3s2)cc1,100 µg/mL,> 200 µg/mL,25 µg/mL,200 µg/mL,> 200 µg/mL,> 200 µg/mL,> 200 µg/mL,> 200 µg/mL,> 200 µg/mL,,,,,,
COc1ccc(-c2nn3c(/C=C/C(=O)c4ccccc4)c(-c4ccc(Br)cc4)nc3s2)cc1,50 µg/mL,> 200 µg/mL,3.12 µg/mL,12.5 µg/mL,> 200 µg/mL,> 200 µg/mL,> 200 µg/mL,200 µg/mL,> 200 µg/mL,,,,,,
CC1(C)S[C@@H]2[C@H](NC(=O)[C@H](N)c3ccc(O)cc3)C(=O)N2[C@H]1C(=O)O [AMOXICILLIN],,,,,,< 0.39 µg/mL,< 0.39 µg/mL,< 0.39 µg/mL,< 0.39 µg/mL,,,,,,
Cc1ccc(C(=O)/C=C/c2c(-c3ccc(Br)cc3)nc3sc(-c4ccccc4Br)nn23)cc1,200 µg/mL,> 200 µg/mL,1.56 µg/mL,12.5 µg/mL,> 200 µg/mL,100 µg/mL,> 200 µg/mL,> 200 µg/mL,> 200 µg/mL,,,,,,
O=C(/C=C/c1c(-c2ccc(Br)cc2)nc2sc(-c3ccccc3)nn12)c1cccs1,200 µg/mL,> 200 µg/mL,6.25 µg/mL,6.25 µg/mL,> 200 µg/mL,> 200 µg/mL,> 200 µg/mL,> 200 µg/mL,> 200 µg/mL,,,,,,
